Source: ChEMBL document CHEMBL1149635, “New chemical tools for investigating human mitotic kinesin Eg5” (Bioorg Med Chem, 2007)
Active and inactive are the calls of the source. No cut-off for these calls is given here.

What was measured:
[1] = biological target: T1, Kinesin-like protein KIF11 (Homo sapiens) (UniProt P52732); test: Inhibition of microtubule-stimulated Eg5 ATPase activity expressed in Escherichia coli at 500 uM after 12 hrs; assay type: functional
T1 sequence (whole entry): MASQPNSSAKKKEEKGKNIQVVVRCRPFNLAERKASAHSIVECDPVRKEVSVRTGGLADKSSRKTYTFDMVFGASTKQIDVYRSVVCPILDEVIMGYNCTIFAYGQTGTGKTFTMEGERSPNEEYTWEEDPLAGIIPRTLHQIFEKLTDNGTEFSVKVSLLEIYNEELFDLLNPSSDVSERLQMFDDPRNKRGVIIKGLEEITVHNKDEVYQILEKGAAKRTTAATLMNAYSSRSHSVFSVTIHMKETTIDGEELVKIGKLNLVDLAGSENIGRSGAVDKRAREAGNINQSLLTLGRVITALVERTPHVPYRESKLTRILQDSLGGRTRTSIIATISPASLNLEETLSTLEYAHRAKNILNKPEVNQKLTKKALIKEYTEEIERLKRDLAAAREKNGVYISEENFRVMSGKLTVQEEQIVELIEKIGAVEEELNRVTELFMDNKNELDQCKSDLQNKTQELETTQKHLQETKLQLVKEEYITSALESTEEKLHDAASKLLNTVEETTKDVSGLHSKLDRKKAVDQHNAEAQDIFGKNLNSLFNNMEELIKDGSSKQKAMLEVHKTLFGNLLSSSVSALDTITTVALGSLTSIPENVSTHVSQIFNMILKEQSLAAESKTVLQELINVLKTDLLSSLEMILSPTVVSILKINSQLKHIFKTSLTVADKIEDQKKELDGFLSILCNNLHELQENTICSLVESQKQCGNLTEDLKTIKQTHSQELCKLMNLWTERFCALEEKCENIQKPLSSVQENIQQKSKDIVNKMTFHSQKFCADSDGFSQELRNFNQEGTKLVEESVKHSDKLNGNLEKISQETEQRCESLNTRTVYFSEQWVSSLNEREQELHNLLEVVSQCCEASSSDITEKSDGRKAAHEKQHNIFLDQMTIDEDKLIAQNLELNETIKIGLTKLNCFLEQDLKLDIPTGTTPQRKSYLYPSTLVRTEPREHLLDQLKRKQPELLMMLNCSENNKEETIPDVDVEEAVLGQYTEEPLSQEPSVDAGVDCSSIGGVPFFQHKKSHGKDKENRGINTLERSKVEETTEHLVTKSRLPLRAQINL

[2] = biological target: T1, Kinesin-like protein KIF11 (Homo sapiens); test: Inhibition of Eg5 ATPase activity expressed in Escherichia coli at 500 uM after 12 hrs; assay type: functional
In short: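 Basal (no microtubules) steady-state ATPase of Eg5 2–386 at 1.0 µM, pyruvate kinase/lactate dehydrogenase-coupled assay, room temperature, duplicate, 2.5% DMSO; top concentration 500 µM. Acetylated analogues alternatively preincubated (2 mM) 12 h at 37 °C in DMEM + 10% FBS before basal ATPase measurement.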

HeLa [3] = test: Induction of monoastral spindles in HeLa cells at 50 uM after 7 hrs; assay type: functional, Homo sapiens
In short: (§1)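 Fixed 1% paraformaldehyde-PBS 37 °C 3 min, then methanol −20 °C 5 min; anti-β-tubulin plus FITC secondary, propidium iodide counterstain. Monoastral spindles counted as percentage of mitotic cells; <25% deemed not significant.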

HeLa [4] = test: Induction of monoastral spindles in HeLa cells at 100 uM after 7 hrs; assay type: functional, Homo sapiens; in short: as §1
[5] = biological target: T2, Kinesin-like protein KIF11 (Homo sapiens, UniProt P52732); test: Inhibition of Eg5 ATPase activity expressed in Escherichia coli after 12 hrs; assay type: functional
T2 sequence (P52732 whole entry): T1 sequence (whole entry)

[6] = biological target: T2, Kinesin-like protein KIF11; test: Inhibition of microtubule-stimulated Eg5 ATPase activity expressed in Escherichia coli after 12 hrs; assay type: functional
HeLa [7] = test: Cell cycle arrest in human HeLa cells assessed as 4N DNA content at 25 uM after 24 hrs; assay type: functional
In short: (§2)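 HeLa cells exposed 24 h; two-dimensional flow cytometry with MPM-2 antibody (mitosis-specific phosphoepitopes, FITC-conjugated secondary) and propidium iodide for DNA content; 10,000 events per sample, aggregates gated out; 4N population and fraction MPM-2 positive scored.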

HeLa [8] = test: Induction of monoastral spindles in HeLa cells after 7 hrs; assay type: functional, cell-based; settings: Homo sapiens; in short: as §1
[9] = biological target: T2, Kinesin-like protein KIF11; test: Inhibition of Eg5 ATPase activity expressed in Escherichia coli after 12 hrs
HeLa [10] = test: Cell cycle arrest in human HeLa cells assessed as 4N DNA content at 100 uM after 24 hrs; assay type: functional; in short: as §2

**Q.** Which Activity [1] does the source give for `CCOC(=O)C1=C(C)NC(=S)NC1c1cc(O)ccc1[N+](=O)[O-]` (configuration not stated) here?
**A.** inactive

**Q.** And the Activity [2]?
**A.** inactive

**Q.** And the Activity (HeLa [3])?
**A.** <25%

**Q.** Which Activity [1] does the source give for `CCOC(=O)C1=C(C)NC(SCC)=NC1c1cccc(O)c1` (configuration not stated) here?
**A.** inactive

**Q.** What about the Activity (HeLa [4]) of the same molecule?
**A.** <25%

**Q.** And the Activity [2]?
**A.** inactive

**Q.** What about the Activity (HeLa [3]) of the same molecule?
**A.** <25%

**Q.** What does the source list for `CC1=C(C(=O)OCCOCCOCCOCCO)C(c2cccc(O)c2)NC(=S)N1` (configuration not stated)?
**A.** IC50 [5]: 23 µM; Activity (HeLa [4]): 16.8%; Activity (HeLa [3]): <25%; IC50 [6]: 62.5 µM

**Q.** What does the source list for `CCOC(=O)C1=C(C)NC(=S)NC1c1cc(OC(C)=O)ccc1OC(C)=O` (configuration not stated)?
**A.** Activity [1]: inactive; Activity [2]: inactive; Activity (HeLa [3]): 56.2%

**Q.** `CC1=C(C(=O)NCCOCCOCCN=[N+]=[N-])C(c2cccc(O)c2)NC(=S)N1` (configuration not stated) was tested. Which IC50 [5] did it give?
**A.** 39 µM

**Q.** What about the Activity (HeLa [4]) of the same molecule?
**A.** 14.9%

**Q.** What about the Activity (HeLa [3]) of the same molecule?
**A.** <25%

**Q.** And the IC50 [6]?
**A.** 69.1 µM

**Q.** With `CCOC(=O)C1=C(C)NC(=S)NC1c1cc(O)ccc1O` (configuration not stated) as the molecule, how does the Activity [1] read?
**A.** inactive

**Q.** And the Activity [2]?
**A.** inactive

**Q.** What about the Activity (HeLa [3]; Homo sapiens) of the same molecule?
**A.** Active

**Q.** How did the IC50 [5] turn out when `CC(=O)SCCOCCOC(=O)C1=C(C)NC(=S)NC1c1cccc(O)c1` (configuration not stated) was run?
**A.** 4.5 µM

**Q.** And the Activity (HeLa [4])?
**A.** 32.5%

**Q.** And the Activity (HeLa [3])?
**A.** <25%

**Q.** And the IC50 [6]?
**A.** 11.5 µM

**Q.** `CC1=C(C(=O)NCCOCCOCCN)C(c2cccc(O)c2)NC(=S)N1` (configuration not stated) was tested. Which IC50 [5] did it give?
**A.** 22 µM

**Q.** What about the Activity (HeLa [4]) of the same molecule?
**A.** 15.8%

**Q.** What about the Activity (HeLa [3]) of the same molecule?
**A.** <25%

**Q.** And the IC50 [6]?
**A.** 18.3 µM

**Q.** How did the Activity (HeLa [7]) turn out when `COC(=O)Nc1nc2cc(C(=O)c3cccs3)ccc2[nH]1` [NOCODAZOLE] was run?
**A.** 82%

**Q.** What does the source list for `CC1=C(C(=O)OCCOCCS)C(c2cccc(O)c2)NC(=S)N1` (configuration not stated)?
**A.** IC50 [5]: 4 µM; Activity (HeLa [4]): 15.2%; Activity (HeLa [3]): <25%; IC50 [6]: 5.5 µM

**Q.** Which IC50 (HeLa [8]) does the source give for `CCOC(=O)C1=C(C)NC(=S)NC1c1cccc(OC(C)=O)c1` (configuration not stated) here?
**A.** 50 µM

**Q.** What about the Activity [1] of the same molecule?
**A.** inactive

**Q.** What about the Activity (HeLa [4]) of the same molecule?
**A.** 89.6%

**Q.** What about the Activity [2] of the same molecule?
**A.** inactive

**Q.** What about the Activity (HeLa [3]) of the same molecule?
**A.** 49.7%

**Q.** And the IC50 [9]?
**A.** 3.9 µM

**Q.** With `CCOC(=O)C1=C(C)NC(=S)N(C(C)=O)C1c1cccc(OC(C)=O)c1` (configuration not stated) as the molecule, how does the IC50 (HeLa [8]) read?
**A.** 62.5 µM

**Q.** And the Activity [1]?
**A.** inactive

**Q.** What about the Activity (HeLa [4]) of the same molecule?
**A.** 83.5%

**Q.** What about the Activity [2] of the same molecule?
**A.** inactive

**Q.** And the Activity (HeLa [3])?
**A.** 39.3%

**Q.** And the IC50 [9]?
**A.** 5 µM

**Q.** Which IC50 [5] does the source give for `CCOC(=O)C1=C(C)NC(=[Se])NC1c1cccc(O)c1` (configuration not stated) here?
**A.** 11.5 µM

**Q.** And the Activity (HeLa [4])?
**A.** 33.2%

**Q.** What about the IC50 [6] of the same molecule?
**A.** 23 µM

**Q.** Which results are given for `CC1=C(C(=O)OCCOCCO)C(c2cccc(O)c2)NC(=S)N1` (configuration not stated)?
**A.** IC50 [5]: 9.5 µM; Activity (HeLa [4]): 50.5%; Activity (HeLa [3]): <25%; IC50 [6]: 21 µM

**Q.** Which Activity [1] does the source give for `CCOC(=O)C1=C(C)NC(=S)NC1c1ccc(O)c(O)c1` (configuration not stated) here?
**A.** inactive

**Q.** And the Activity [2]?
**A.** inactive

**Q.** And the Activity (HeLa [3])?
**A.** <25%

**Q.** For `CCNC(=O)C1=C(C)NC(=S)NC1c1cccc(O)c1` (configuration not stated), which IC50 [5] is on record?
**A.** 23 µM

**Q.** And the Activity (HeLa [4])?
**A.** 17.8%

**Q.** What about the Activity (HeLa [3]) of the same molecule?
**A.** <25%

**Q.** And the IC50 [6]?
**A.** 82.3 µM

**Q.** For `CC1=C(C(=O)OCCOCCOC(=O)C2=C(C)NC(=S)NC2c2cccc(O)c2)C(c2cccc(O)c2)NC(=S)N1` (configuration not stated), which IC50 [5] is on record?
**A.** 10 µM

**Q.** And the Activity (HeLa [4])?
**A.** 11.4%

**Q.** And the Activity (HeLa [3])?
**A.** <25%

**Q.** What about the IC50 [6] of the same molecule?
**A.** 24 µM

**Q.** For `CCOC(=O)C1=C(C)N=C(SCc2ccccc2)NC1c1cccc(O)c1` (configuration not stated), which Activity [1] is on record?
**A.** inactive

**Q.** And the Activity (HeLa [4])?
**A.** <25%

**Q.** What about the Activity [2] of the same molecule?
**A.** inactive

**Q.** And the Activity (HeLa [3])?
**A.** <25%

**Q.** Which results are given for `CCOC(=O)C1=C(C)N(CCOCCOCCO)C(=S)NC1c1cccc(O)c1` (configuration not stated)?
**A.** Activity [1]: inactive; Activity (HeLa [4]): 13.6%; Activity [2]: inactive; Activity (HeLa [3]): <25%

**Q.** `CCOC(=O)C1=C(C)NC(=S)NC1c1ccc(OCCOCCOCCO)c(O)c1` (configuration not stated) was tested. Which Activity [1] did it give?
**A.** inactive

**Q.** What about the Activity (HeLa [4]) of the same molecule?
**A.** 10.3%

**Q.** What about the Activity [2] of the same molecule?
**A.** inactive

**Q.** What about the Activity (HeLa [3]) of the same molecule?
**A.** <25%

**Q.** Which results are given for `CCOC(=O)C1=C(C)NC(=S)N(C(C)=O)C1c1cccc(O)c1` (configuration not stated)?
**A.** Activity [1]: inactive; Activity [2]: inactive; Activity (HeLa [3]): 36.9%; IC50 [9]: 3.8 µM

**Q.** Which IC50 [5] does the source give for `CCOC(=O)C1=C(C)NC(=S)NC1c1cccc(O)c1` (configuration not stated) [MONASTROL] here?
**A.** 6.1 µM

**Q.** What about the Activity (HeLa [10]) of the same molecule?
**A.** 48%

**Q.** And the IC50 (HeLa [8])?
**A.** 51.3 µM

**Q.** What about the Activity (HeLa [4]) of the same molecule?
**A.** 94.4%

**Q.** And the Activity (HeLa [3])?
**A.** 45.5%

**Q.** And the IC50 [9]?
**A.** 6.1 µM

**Q.** And the IC50 [6]?
**A.** 12.3 µM

**Q.** Which results are given for `CC1=C(C(=O)c2ccco2)C(c2cccc(O)c2)NC(=S)N1` (configuration not stated)?
**A.** IC50 [5]: 1.5 µM; Activity (HeLa [10]): 77%; IC50 (HeLa [8]): 9.2 µM; Activity (HeLa [3]): 96.8%; Activity (HeLa [7]): 72%; IC50 [6]: 3 µM

**Q.** With `CC1=C(C(=O)O)C(c2cccc(O)c2)NC(=S)N1` (configuration not stated) as the molecule, how does the IC50 [5] read?
**A.** 32 µM

**Q.** And the Activity (HeLa [4])?
**A.** 15.5%

**Q.** What about the Activity (HeLa [3]) of the same molecule?
**A.** <25%

**Q.** What about the IC50 [6] of the same molecule?
**A.** 72.2 µM
